Assay results taken from BindingDB's records for doi:10.1021/jm0100741 (Tohoku University, 2001).

Assays:
[1] = target: Dual specificity protein phosphatase 3 (Homo sapiens, UniProt P51452); assay: Inhibitory activity against vaccinia VH1-related phosphatase (VHR)
Outline: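 Recombinant VHR expressed in E. coli and purified, used at 0.6 μM with 10 mM pNPP substrate in 50 mM succinate, 1 mM EDTA, 150 mM NaCl, pH 6.0, ± compound. Incubated 3 min at 37 °C, stopped with 1 N NaOH, and activity read as absorbance change at 405 nm.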

[2] = target: T1, M-phase inducer phosphatase 2 (Mus musculus, UniProt P30306); assay: Inhibitory activity against cell division cycle 25B
T1 sequence (P30306 whole entry): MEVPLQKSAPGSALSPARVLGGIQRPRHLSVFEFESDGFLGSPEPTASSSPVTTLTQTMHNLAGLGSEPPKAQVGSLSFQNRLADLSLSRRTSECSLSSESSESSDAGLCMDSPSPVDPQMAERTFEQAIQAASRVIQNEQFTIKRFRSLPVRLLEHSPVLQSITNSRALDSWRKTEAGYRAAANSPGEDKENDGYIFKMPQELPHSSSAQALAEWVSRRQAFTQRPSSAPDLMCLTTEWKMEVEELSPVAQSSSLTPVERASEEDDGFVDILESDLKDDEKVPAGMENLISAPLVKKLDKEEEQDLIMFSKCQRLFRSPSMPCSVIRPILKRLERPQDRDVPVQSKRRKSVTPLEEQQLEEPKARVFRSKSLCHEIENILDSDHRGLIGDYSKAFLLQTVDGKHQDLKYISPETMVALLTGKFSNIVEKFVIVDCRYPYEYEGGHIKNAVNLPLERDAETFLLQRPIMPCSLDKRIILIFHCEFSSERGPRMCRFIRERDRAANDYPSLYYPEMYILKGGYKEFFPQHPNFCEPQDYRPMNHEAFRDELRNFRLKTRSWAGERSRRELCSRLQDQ

Dual specificity protein phosphatase 3, sequence (P51452 whole entry): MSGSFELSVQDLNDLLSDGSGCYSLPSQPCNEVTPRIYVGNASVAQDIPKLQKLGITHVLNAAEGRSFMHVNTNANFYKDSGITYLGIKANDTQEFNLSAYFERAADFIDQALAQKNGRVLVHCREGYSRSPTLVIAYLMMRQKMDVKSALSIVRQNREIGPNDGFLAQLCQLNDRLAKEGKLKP

Row | Compound | IC50 [1] | IC50 [2]
1 | O=C(OC1CCCCC1)c1c(O)oc(CO)c1O [4-Hydroxy-5-hydroxymethyl-2-oxo-2,5-dihydro-furan-3-carboxylic acid cyclohexyl ester] | > 250 µM | > 125 µM
2 | O=C(OCc1ccccc1)c1c(O)oc(CO)c1O [4-Hydroxy-5-hydroxymethyl-2-oxo-2,5-dihydro-furan-3-carboxylic acid benzyl ester] | > 250 µM | > 125 µM
3 | CC(C)=CCCC(C)CCOC(=O)c1c(O)oc(CO)c1O (stereo unspecified) [4-Hydroxy-5-hydroxymethyl-2-oxo-2,5-dihydro-furan-3-carboxylic acid 3,7-dimethyl-oct-6-enyl ester] | > 250 µM | > 125 µM
